Screening results (PubChem BioAssay)
Cneo AK release = causes C. neoformans cell lysis; lysis activity, % at 15 µM; 360,000 tested, 0.2% active; AID 651654; adenylate kinase release luminescence, 4 h; normalised: neutral wells 0, clomiphene wells 100;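 active = mean lysis activity across replicates of at least 80%, whatever share of replicates individually reach that level; inactive = mean lysis activity below 80%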
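Material – Cryptococcus neoformans yeast cells · Quantity – 5 × 10^6 yeast cells/mL · Buffer or medium – YPD medium · Compound – single dose · Timing – 4 h static compound exposure, 37 °C, read 1 h post-reagent · Signal – adenylate kinase release luminescence · Read-out basis – lysis from increased AK signal · Benchmarks – Clomiphene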
miR-122 sensor = blocks miR-122 activity in Huh7 sensor cells; Huh7 miR-122 Renilla luciferase sensor, 48 h; neutral wells = 0, positive control = 100; activation (reporter increase), % at 12.5 µM; 340,000 tested, 0.3% active;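 active = mean replicate activation score at least 90 and every replicate individually at or above 90; inconclusive = only one of the two criteria met; inactive = neither criterion met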;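 note: higher luciferase means less miR-122 activity so hits act as miR-122 inhibitors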
Env fusion inh = HIV envelope-mediated fusion inhibition; inhibition, % at 12.3 µM; 360,000 tested, 1.1% active; HeLa-JRFL Env/CEM21 cell fusion, luciferase;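 active = mean replicate inhibition score of at least 50 and every replicate individually at or above 50; inconclusive = only one of the two criteria met; inactive = mean below 50 and not all replicates reaching 50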;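 note: 0% = plate neutral controls and 100% = maraviroc near 300 nM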
GSIS activator = primary screen for activators of insulin secretion dependent on glucose, INS-1E cells, GLuc reporter luminescence. INS-1E GLuc reporter insulin secretion, 2-3 h. 370,000 tested, 0.61% active. activation, % at 16.6 µM;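 active = lowest replicate activation of at least 40%, so every replicate reaches that level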;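 note: 0% = median of neutral control wells and 100% = median of IBMX positive control wells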
F508del corr = CFTR F508del correction in bronchial cells. 350,000 tested, 0.36% active. activity (quench increase), % at 7.58 µM. CFBE cells, YFP halide quenching; stimulated with forskolin plus potentiator P3; % fluorescence drop versus neutral controls;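 active = mean added fluorescence quench of at least 8% versus neutral control, with both replicates also reaching 8%; inconclusive = only one of the mean or replicate conditions met; inactive = mean below 8% and not both replicates reaching 8%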;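 note: cells transiently co-express mutant CFTR-F508del with the halide-sensitive YFP; corrector assay measuring rescue of mutant channel to the surface after 24 h compound exposure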
Ecoli rRNA inh = selective bacterial rRNA inhibition in E. coli; E. coli WT GFP vs humanized-ribosome RFP mutants, fluorescence, 24 h; stronger effect = lower value; DMSO median 0, no signal -100; GFP signal change (wild-type ribosome), % (test concentration not listed); 350,000 tested, 1.6% active;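 active = significant combined selectivity score with lowered wild-type GFP, culture density cut under 30%, mutant RFP and density less affected; inactive = any of these conditions unmet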
* = called active by the depositor; ? = inconclusive; · = no result given; [ ] = another dose, or the depositor's remark. A selection: hits, their analogues and other compounds. The true share with any hit is near 3.1%.

SMILES	Cneo AK release	miR-122 sensor	Env fusion inh	GSIS activator	F508del corr	Ecoli rRNA inh
COc1cccc(CN2CCN(C(=O)c3cc(-c4cccnc4)nc4ccc(C)cc34)CC2)c1	·	·	1	-7	1	-27*
COCC(=O)N1[C@H](C(=O)NCc2ccccc2)[C@@H](CO)[C@@H]2Cn3c(cccc3=O)[C@@H]21	-2	·	-15[16.7 µM]	2	·	1
COc1ccc(CN2CC3(CCN(S(=O)(=O)c4ccc(C)cc4)CC3)c3c([nH]c4cc(OC)ccc34)[C@@H]2CO)cc1	·	·	·	-43	·	-50
CS(=O)(=O)N(CC(O)CON=C1c2ccccc2-c2ccccc21)c1ccc(F)cc1 (centres undefined)	-2	3	·	·	·	·
CCS(=O)(=O)N[C@H]1C=C[C@H](CC(=O)NCc2ccc(F)cc2)O[C@H]1CO	28	-25[16.7 µM]	-13[16.7 µM]	8	3	4
COc1ccc(-c2ccccc2[C@@H]2[C@@H](C#N)N(C(=O)C3CCOCC3)[C@H]2CO)cc1	·	·	·	11	5	2
Cc1nn2c(-c3ccccc3)ccnc2c1-c1ccccc1	-1	1	-379	·	·	·
O=C(CC1CC1)Nc1ccc2c(c1)[C@H]1C[C@H](CC(=O)NC3CCCC3)O[C@H](CO)[C@H]1O2	2	-3[16.7 µM]	26[16.7 µM]	1	2	-1
OC[C@H]1N[C@@H](CNCC2CCC2)[C@@H]1c1ccc(C2=CCCCC2)cc1	·	·	·	5	-4	0
O=C(C[C@H]1CC[C@@H](NC(=O)Nc2ccccc2F)[C@@H](CO)O1)NCc1ccc(Cl)cc1	0	·	59*[16.7 µM]	-28	1	-12
CN(C)CCN(Cc1ccco1)C(=O)c1cc2c(Cl)nc3ccccc3c2s1	·	·	-49	10	·	-33*
Cc1ccccc1Cn1nc(C)c(NC(=O)c2noc3c2CC(C(C)(C)C)CC3)c1C (centres undefined)	2	1	56*	-31	·	·
O=C(Nc1cccc(S(=O)(=O)C(F)(F)F)c1)[C@H]1C[C@H](O)[C@@H](CO)O1	0	-6	20	8	2	3
CC(C)(C)c1ccc(S(=O)(=O)N2CCN(C3CCCC3)CC2)cc1	9	-3	-2	-3	0	0
C[C@H]1CN([C@@H](C)CO)C(=O)CCCn2cc(nn2)CO[C@H]1CN(C)C(=O)Nc1ccccc1C(F)(F)F	·	-5[16.7 µM]	·	6	2	-1
Cc1cc(NCc2ccccn2)n2ncc(-c3ccccc3)c2n1	-10	-20	-112	-5	8.5*	-38*
C[C@@H]1CN([C@H](C)CO)C(=O)c2cc(NS(=O)(=O)c3cn(C)cn3)ccc2O[C@@H](C)CCCCO[C@@H]1CN(C)S(=O)(=O)c1cn(C)cn1	1	2[16.7 µM]	-1[16.7 µM]	30	1	3
CC(OC(=O)c1snc(C(=O)NC2CCCCC2)c1N)C(=O)NC(C)(C)C (centres undefined)	1	2	?	·	·	·
CN(N=Nc1nc[nH]c1C(N)=O)C1CCCCC1	3	5	56*	21	2	·
COc1cc(-c2ccc3sc(-c4ccsc4)c(C#CCO)c3c2)cc(OC)c1OC	1	4	39	·	-1	12
CCOC(=O)c1c(CSc2ccc(C)cc2)n(C)c2cc(Br)c(O)c(CN(C)C)c12	8	10	87*	-34	0	-56
CCCC(=O)Nc1ccc2c(c1)OC[C@H](C)N(C(C)=O)C[C@H](C)[C@@H](OC)CN(C)C2=O	·	·	·	4	-1	3
COC(=O)Cn1c(=O)c2c(nc3n2CC(C)CN3Cc2ccccc2)n(C)c1=O (centres undefined)	·	·	20	9	1	1
O=C(O)C[C@H]1C[C@H]2c3cc(NS(=O)(=O)c4ccccc4)ccc3O[C@H]2[C@H](CO)O1	·	·	·	-3	-2	2
COc1ccc(C#Cc2cnc3c(c2)C(=O)N([C@H](C)CO)C[C@@H](C)[C@@H](CN(C)CC2CC2)O3)cc1	·	0[16.7 µM]	25[16.7 µM]	-12	-2	-2
SMILES	Cneo AK release	miR-122 sensor	Env fusion inh	GSIS activator	F508del corr	Ecoli rRNA inh
COc1cc2c(cc1OC)C(=O)N1[C@H]3c4cc(Cl)ccc4OC[C@@H]3[C@H](c3ccccc3)[C@]1(C)C(=O)N2	0	-6	99*	8	-5	5
C[C@@H](NC(=O)C[C@H]1CC[C@H]2[C@@H](COC[C@@H](O)CN2Cc2cc(F)ccc2F)O1)c1ccccc1	0	1[16.7 µM]	8[16.7 µM]	9	1	-6
Cc1ccc(C(=O)NNC(=O)Cn2nnc3ccccc32)cc1	-2	2	-4	-12	-2	-31*
CNC[C@@H]1OCCCC[C@@H](C)Oc2ccc(NS(=O)(=O)c3ccc(Cl)cc3)cc2C(=O)N([C@H](C)CO)C[C@H]1C	100*	32[16.7 µM]	-5[16.7 µM]	40	2	9
CCCN1C[C@@H](C)[C@H](OC)CN(C)C(=O)c2cc(NC(=O)COC)ccc2OC[C@@H]1C	-1	10[16.7 µM]	-6[16.7 µM]	-3	0	-1
CC1=C(C(=O)OCc2ccc3c(c2)OCO3)C(c2ccccc2OCc2ccccc2)NC(=O)N1 (centres undefined)	·	·	61*	-23	·	·
Cc1cc(C)c(NC(=O)CN(C)CC(=O)Nc2cccc(S(=O)(=O)N(C)c3ccccc3)c2)c(C)c1	-2	-4	·	-40	-8	-10
CCCCc1c(-c2ccccc2OC)ncn1C(C)c1ccccc1 (centres undefined)	·	·	76*	92*	2	-58
CC(C)(C)c1ccc(CC(=O)N2CCC2(C)C(=O)NS(=O)(=O)c2cccc(Cl)c2)cc1 (centres undefined)	3	-2	-6	-1	2	-33*
COc1ccc(NC(=O)O[C@H]2[C@H](OC(=O)Nc3ccc4c(c3)OCO4)[C@H](OC(=O)Nc3ccc4c(c3)OCO4)[C@@H](OC)O[C@@H]2CO)cc1	2	·	4[16.7 µM]	·	-2	·
Cc1noc(C)c1NC(=O)N(C)C[C@@H]1Oc2ccc(NS(=O)(=O)c3cn(C)cn3)cc2CC(=O)N([C@@H](C)CO)C[C@H]1C	2	-6[16.7 µM]	15[16.7 µM]	14	0	5
CCN(CC)C(=S)SCC(=O)c1ccccc1	-2	11	-148	·	·	·
CN(C)S(=O)(=O)c1ccc(NS(=O)(=O)/C=C/c2ccccc2)cc1	-5	165*	-24	·	·	·
CS(=O)(=O)N1[C@@H]2CN(CC3CC3)C[C@H]1C2c1ccc(Br)cc1 (some centres undefined)	·	·	·	11	·	-6
CN1c2ccc(-c3cccc(F)c3)cc2[C@H]2[C@H](CCN2C(=O)c2ccccc2F)[C@H]1CO	-11	107*[16.7 µM]	·	5	2	-3
C[C@H](CO)N1C[C@H](C)[C@H](CN(C)S(=O)(=O)c2ccc(F)cc2)Oc2ccc(NS(=O)(=O)c3ccc(Cl)cc3)cc2C1=O	102*	35[16.7 µM]	?	-19	-3	-2
CCc1nnc(NC(=O)[C@@H](NC(=O)c2cccc(S(=O)(=O)N(CC)CC)c2)C(C)C)s1	4	-6	70*	-21	·	·
CCOc1cc(/C=C(\C#N)C(=O)Nc2cccc(C(=O)O)c2)cc(Br)c1OC(=O)c1ccc(OC)cc1	1	7	4	-39	1	-33*
Cc1ccc(/C=N/NC(=O)c2ccc3c(c2)OCCO3)s1	·	·	-38	-7	5	1
CCOC(=O)c1ccccc1NC(=O)c1n[nH]c(=O)c2ccccc12	·	3	·	82*	·	·
